Experimental data as given in ChEMBL document CHEMBL1155137, “Extended-spectrum beta-lactamases of the CTX-M type now in Switzerland” (2007).
In brackets after ≈: the same amount, converted by molar mass.

Tests used:
Enterobacter [1] = assay: Antimicrobial activity against Enterobacter isolates producing extended-spectrum beta-lactamase assessed as percent resistant isolates by disk diffusion method
Enterobacter [2] = assay: Antimicrobial activity against Enterobacter isolates producing extended-spectrum beta-lactamase CTX-M-15 by agar dilution method; format: functional
Summary of the method: (§1)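 Enterobacterial clinical isolates on Mueller-Hinton agar. Agar dilution with an inoculum of 10⁴ CFU per spot gave MICs of selected β-lactams. β-lactams were tested alone or with a fixed level of clavulanic acid (4 μg/ml) or tazobactam (4 μg/ml).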

Enterobacter [3] = assay: Antimicrobial activity against Enterobacter isolates producing extended-spectrum beta-lactamase CTX-M-14 by agar dilution method; format: functional
Summary of the method: as §1

Enterobacter [4] = assay: Antimicrobial activity against Enterobacter isolates producing extended-spectrum beta-lactamase SHV-ES by agar dilution method; format: functional
Summary of the method: as §1

Enterobacter [5] = assay: Antimicrobial activity against Enterobacter isolates producing extended-spectrum beta-lactamase TEM-ES by agar dilution method; format: functional
Summary of the method: as §1

Enterobacter [6] = assay: Antimicrobial activity against Enterobacter isolates producing extended-spectrum beta-lactamase CTX-M-9 by agar dilution method; format: functional
Summary of the method: as §1

Enterobacter [7] = assay: Antimicrobial activity against Enterobacter isolates producing extended-spectrum beta-lactamase CTX-M-1 by agar dilution method; format: functional
Summary of the method: as §1

Enterobacter [8] = assay: Antimicrobial activity against Enterobacter isolates producing extended-spectrum beta-lactamase CTX-M-2 by agar dilution method; format: functional
Summary of the method: as §1

Compound | Activity (Enterobacter [1]) [%] | MIC (Enterobacter [2]) [µg/mL] | MIC (Enterobacter [3]) [µg/mL] | MIC (Enterobacter [4]) [µg/mL] | MIC (Enterobacter [5]) [µg/mL] | MIC (Enterobacter [6]) [µg/mL] | MIC (Enterobacter [7]) [µg/mL] | MIC (Enterobacter [8]) [µg/mL]
NCC[C@H](O)C(=O)N[C@@H]1C[C@H](N)[C@@H](O[C@H]2O[C@H](CN)[C@@H](O)[C@H](O)[C@H]2O)[C@H](O)[C@H]1O[C@H]1O[C@H](CO)[C@@H](O)[C@H](N)[C@H]1O [AMIKACIN] | 2 | – | – | – | – | – | – | –
C[C@H]1[C@H](NC(=O)/C(=N\OC(C)(C)C(=O)O)c2csc(N)n2)C(=O)N1S(=O)(=O)O [AZTREONAM] | – | 2 (≈ 4.59 µM) | 2 (≈ 4.59 µM) | 2 (≈ 4.59 µM) | 2 (≈ 4.59 µM) | 2 (≈ 4.59 µM) | 64 (≈ 147 µM) | 16 (≈ 36.7 µM)
CO/N=C(\C(=O)N[C@@H]1C(=O)N2C(C(=O)O)=C(COC(C)=O)CS[C@H]12)c1csc(N)n1 [CEFOTAXIME] | – | 128 (≈ 281 µM) | 32 (≈ 70.3 µM) | 2 (≈ 4.39 µM) | 0.12 (≈ 0.263 µM) | 32 (≈ 70.3 µM) | > 256 | 128 (≈ 281 µM)
CC1(C)S[C@@H]2[C@H](NC(=O)[C@H](N)c3ccc(O)cc3)C(=O)N2[C@H]1C(=O)O [AMOXICILLIN] | – | > 256 | > 256 | > 256 | > 256 | > 256 | > 256 | > 256
CO/N=C(\C(=O)N[C@@H]1C(=O)N2C(C(=O)[O-])=C(C[N+]3(C)CCCC3)CS[C@H]12)c1csc(N)n1 [CEFEPIME] | – | 8 (≈ 16.6 µM) | 2 (≈ 4.16 µM) | 0.25 (≈ 0.52 µM) | 0.25 (≈ 0.52 µM) | 2 (≈ 4.16 µM) | 32 (≈ 66.6 µM) | 16 (≈ 33.3 µM)
CCN1CCN(C(=O)N[C@@H](C(=O)N[C@@H]2C(=O)N3[C@@H]2SC(C)(C)[C@@H]3C(=O)O)c2ccccc2)C(=O)C1=O [PIPERACILLIN] | – | 128 (≈ 247 µM) | 32 (≈ 61.8 µM) | 32 (≈ 61.8 µM) | 32 (≈ 61.8 µM) | 64 (≈ 124 µM) | > 256 | 128 (≈ 247 µM)
CC1(C)S[C@@H]2[C@H](NC(=O)[C@H](C(=O)O)c3ccsc3)C(=O)N2[C@H]1C(=O)O [TICARCILLIN] | – | > 256 | > 256 | > 256 | > 256 | > 256 | > 256 | > 256
CC(C)(O/N=C(\C(=O)N[C@@H]1C(=O)N2C(C(=O)[O-])=C(C[n+]3ccccc3)CS[C@H]12)c1csc(N)n1)C(=O)O [CEFTAZIDIME] | – | 1 (≈ 1.83 µM) | 0.5 (≈ 0.915 µM) | 0.25 (≈ 0.457 µM) | 4 (≈ 7.32 µM) | 1 (≈ 1.83 µM) | 4 (≈ 7.32 µM) | 1 (≈ 1.83 µM)
O=C(N[C@H](CO)[C@H](O)c1ccc([N+](=O)[O-])cc1)C(Cl)Cl [CHLORAMPHENICOL] | 30 | – | – | – | – | – | – | –
C[C@@H](O)[C@H]1C(=O)N2C(C(=O)O)=C(S[C@@H]3CN[C@H](C(=O)Nc4cccc(C(=O)O)c4)C3)[C@H](C)[C@H]12 [ERTAPENEM] | – | 0.003 (≈ 0.00631 µM) | 0.003 (≈ 0.00631 µM) | 0.06 (≈ 0.126 µM) | 0.06 (≈ 0.126 µM) | 0.06 (≈ 0.126 µM) | 0.12 (≈ 0.252 µM) | 0.06 (≈ 0.126 µM)
O=C(O)c1cn(C2CC2)c2cc(N3CCNCC3)c(F)cc2c1=O [CIPROFLOXACIN] | 50 | – | – | – | – | – | – | –
CO[C@@]1(NC(=O)Cc2cccs2)C(=O)N2C(C(=O)O)=C(COC(N)=O)CS[C@@H]21 [CEFOXITIN] | – | 4 (≈ 9.36 µM) | 4 (≈ 9.36 µM) | 4 (≈ 9.36 µM) | 4 (≈ 9.36 µM) | 8 (≈ 18.7 µM) | 8 (≈ 18.7 µM) | 4 (≈ 9.36 µM)
C[C@@H](O)[C@H]1C(=O)N2C(C(=O)O)=C(SCCNC=N)C[C@H]12 [IMIPENEM ANHYDROUS] | – | 0.25 (≈ 0.835 µM) | 0.25 (≈ 0.835 µM) | 0.25 (≈ 0.835 µM) | 0.25 (≈ 0.835 µM) | 0.25 (≈ 0.835 µM) | 0.25 (≈ 0.835 µM) | 0.25 (≈ 0.835 µM)
CC(=O)OCC1=C(C(=O)O)N2C(=O)[C@@H](NC(=O)Cc3cccs3)[C@H]2SC1 [CEPHALOTHIN] | – | > 256 | > 256 | > 256 | > 256 | > 256 | > 256 | > 256
